The source of these data is ChEMBL document CHEMBL1124369, “Pyrido[3,4-e]-1,2,4-triazines and related heterocycles as potential antifungal agents” (1989).

In brackets after ≈: the same amount, converted by molar mass. Where only a bound is given, the exact number is not on record here.

Assay [1] concerns Aspergillus niger. Put plainly: Antifungal activity against Aspergillus niger. Type of assay: functional. The procedure, abridged:
(§1)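 Agar dilution MIC. Twofold serial drug dilutions in yeast nitrogen base medium with 1% dextrose, 0.15% asparagine and 1.5% agar. Agar surfaces inoculated using a Steers multiple inocula replicator, then incubated at 35 °C for 24-48 h. MIC was recorded as the lowest concentration inhibiting visible growth. Amphotericin B, miconazole and nystatin served as controls.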

The test system of assay [2] is Candida tropicalis. Kind of assay: Antifungal activity against Candida tropicalis. Format: functional. The procedure, abridged: as §1
Assay [3] relates to Trichophyton rubrum. Kind of assay: Antifungal activity against Trichophyton rubrum; Range is 32-64. Format: functional. The procedure, abridged:
as §1

Assay [4] deals with Candida albicans. Put plainly: Antifungal activity against Candida albicans. Type of assay: functional. The procedure, abridged:
as §1

The subject of assay [5] is Trichophyton benhamiae. Put plainly: Antifungal activity against Trichophyton mentagrophytes; Range is 64-128. Format: functional, trychophyton mentagrophytes. The procedure, abridged: as §1
The test system of assay [6] is Kluyveromyces marxianus. Kind of assay: Antifungal activity against Candida pseudotropicalis. Format: functional. An outline of the steps:
as §1

For the next assay, the system named is Candida parapsilosis. Put plainly: Antifungal activity against Candida parapsilosis. The following applies: Lodderomyces parapsilosis. Format: functional. The procedure, abridged: as §1
The test system of assay [7] is Candida tropicalis. Put plainly: Antifungal activity against Candida tropicalis; Range is 8-32. Format: functional. An outline of the steps:
as §1

In assay [8] the test system is Candida albicans. Put plainly: Antifungal activity against Candida albicans; Range is 8-16. Type of assay: functional. The procedure, abridged:
as §1

In assay [9] the test system is Trichophyton benhamiae. Put plainly: Antifungal activity against Trichophyton mentagrophytes. Type of assay: functional, trychophyton mentagrophytes. An outline of the steps: as §1
In assay [10] the test system is Kluyveromyces marxianus. Put plainly: Antifungal activity against Candida pseudotropicalis; Range is 8-16. Type of assay: functional. An outline of the steps: as §1
For assay [11], the system named is Trichophyton rubrum. Put plainly: Antifungal activity against Trichophyton rubrum. Type of assay: functional. An outline of the steps:
as §1

Assay [12] relates to Trichophyton rubrum. Kind of assay: Antifungal activity against Trichophyton rubrum; Range is 16-32. Type of assay: functional. An outline of the steps: as §1
Assay [13] deals with Trichophyton benhamiae. Put plainly: Antifungal activity against Trichophyton mentagrophytes; Range is 32-64. Format: functional, trychophyton mentagrophytes. An outline of the steps: as §1
The subject of assay [14] is Candida albicans. Put plainly: Antifungal activity against Candida albicans; Range is 64-128. Format: functional. An outline of the steps: as §1
The subject of assay [15] is Trichophyton rubrum. Put plainly: Antifungal activity against Trichophyton rubrum; Range is 4-8. Format: functional. An outline of the steps: as §1
Assay [16] deals with Aspergillus niger. Put plainly: Antifungal activity against Aspergillus niger; Range is 64-128. Type of assay: functional. The procedure, abridged: as §1
Assay [17] relates to Kluyveromyces marxianus. Put plainly: Antifungal activity against Candida pseudotropicalis; Range is 2-4. Type of assay: functional. An outline of the steps: as §1
Assay [18] concerns Candida albicans. Kind of assay: Antifungal activity against Candida albicans; Range is 16-32. Type of assay: functional. An outline of the steps:
as §1

Another assay has as its system Mucor fragilis. Kind of assay: Antifungal activity against Mucor fragilis. Format: functional. The procedure, abridged: as §1
Another assay deals with Diutina rugosa. Kind of assay: Antifungal activity against Candida rugosa. Type of assay: functional. An outline of the steps: as §1
Assay [19] deals with Candida albicans. Put plainly: Antifungal activity against Candida stellatoidea. Format: functional. An outline of the steps: as §1
The test system of assay [20] is Aspergillus niger. Kind of assay: Antifungal activity against Aspergillus niger; Range is 16-32. Format: functional. The procedure, abridged:
as §1

Assay [21] relates to Candida tropicalis. Put plainly: Antifungal activity against Candida tropicalis; Range is 4-16. Format: functional. The procedure, abridged:
as §1

The test system of assay [22] is Trichophyton rubrum. Put plainly: Antifungal activity against Trichophyton rubrum; Range is 1-2. Format: functional. An outline of the steps: as §1
Assay [23] concerns Aspergillus niger. Put plainly: Antifungal activity against Aspergillus niger; Range is 32-64. Format: functional. An outline of the steps: as §1
Assay [24] has as its system Trichophyton rubrum. Put plainly: Antifungal activity against Trichophyton rubrum; Range is 8-32. Type of assay: functional.
Assay [25] concerns Candida albicans. Put plainly: Antifungal activity against Candida albicans; Range is 32-64. Format: functional. An outline of the steps: as §1
Assay [26] has as its system Candida tropicalis. Kind of assay: Antifungal activity against Candida tropicalis; Range is 32-64. Format: functional. The procedure, abridged:
as §1

Assay [27] has as its system Trichophyton benhamiae. Put plainly: Antifungal activity against Trichophyton mentagrophytes; Range is 4-8. Format: functional, trychophyton mentagrophytes. The procedure, abridged: as §1
Assay [28] concerns Kluyveromyces marxianus. Kind of assay: Antifungal activity against Candida pseudotropicalis; Range is 4-8. Type of assay: functional. An outline of the steps: as §1
Assay [29] relates to Trichophyton rubrum. Kind of assay: Antifungal activity against Trichophyton rubrum; Range is 2-4. Format: functional. The procedure, abridged:
as §1

For assay [30], the system named is Candida tropicalis. Put plainly: Antifungal activity against Candida tropicalis; Range is 16-32. Format: functional. An outline of the steps: as §1
The test system of assay [31] is Trichophyton benhamiae. Put plainly: Antifungal activity against Trichophyton mentagrophytes; Range is 8-32. Format: functional, trychophyton mentagrophytes. An outline of the steps: as §1

As a reminder, the MIC is the lowest concentration that inhibits growth of the organism. On to `Cc1nc(C)c2nc(-c3ccc(F)cc3)nnc2c1NC(=O)c1ccccc1`, for which the MIC worked out at 128 µg/mL (≈ 343 µM) in the assay on Aspergillus niger [1]; 128 µg/mL (≈ 343 µM) in the assay with Candida tropicalis [2]; 32 µg/mL (≈ 85.7 µM) in the assay on Trichophyton rubrum [3]; 128 µg/mL (≈ 343 µM) in the assay with Candida albicans [4]; 64 µg/mL (≈ 171 µM) against Trichophyton benhamiae [5]; 128 µg/mL (≈ 343 µM) against Kluyveromyces marxianus [6]. In the assay with Candida parapsilosis, this molecule had an MIC of 128 µg/mL (≈ 343 µM).

As for `Cc1nnc2ccnc(C)c2n1`, the MIC with Aspergillus niger [1] was 64 µg/mL (≈ 400 µM); in the assay with Candida tropicalis [7] it was 8 µg/mL (≈ 49.9 µM); against Candida albicans [8] it was 8 µg/mL (≈ 49.9 µM); in the assay on Trichophyton benhamiae [9], 8 µg/mL (≈ 49.9 µM); against Kluyveromyces marxianus [10], 8 µg/mL (≈ 49.9 µM); against Trichophyton rubrum [11], 8 µg/mL (≈ 49.9 µM). The molecule further came in with an MIC with Candida parapsilosis of 128 µg/mL (≈ 799 µM).

`CC(C)(C)c1nnc2ccncc2n1`: the MIC against Aspergillus niger [1] was 64 µg/mL (≈ 340 µM); with Candida tropicalis [2] it was 64 µg/mL (≈ 340 µM); in the assay on Trichophyton rubrum [12], 16 µg/mL (≈ 85 µM); in the assay on Trichophyton benhamiae [13] it was 32 µg/mL (≈ 170 µM); against Candida albicans [4], 64 µg/mL (≈ 340 µM); with Kluyveromyces marxianus [6], 64 µg/mL (≈ 340 µM). The molecule further came in with an MIC in the assay with Candida parapsilosis of 64 µg/mL (≈ 340 µM).

With `C(=C\N1CCCCC1)/c1nnc2ccncc2n1`, the MIC with Candida tropicalis [2] amounted to 128 µg/mL (≈ 530 µM); against Candida albicans [14], 64 µg/mL (≈ 265 µM); against Trichophyton benhamiae [9], 16 µg/mL (≈ 66.3 µM); against Trichophyton rubrum [15] it was 4 µg/mL (≈ 16.6 µM); against Aspergillus niger [16] it was 64 µg/mL (≈ 265 µM); with Kluyveromyces marxianus [6], 128 µg/mL (≈ 530 µM). This molecule also yielded an MIC in the assay on Candida parapsilosis of 128 µg/mL (≈ 530 µM).

Take `c1ccc2c(c1)ncc1nc(-c3ccncc3)nnc12`: the MIC in the assay with Candida tropicalis [2] was 128 µg/mL (≈ 494 µM); against Trichophyton benhamiae [9] it was 64 µg/mL (≈ 247 µM); against Kluyveromyces marxianus [17], 2 µg/mL (≈ 7.71 µM); in the assay with Candida albicans [4] it was 128 µg/mL (≈ 494 µM); against Aspergillus niger [16] it was 64 µg/mL (≈ 247 µM); against Trichophyton rubrum [11], 64 µg/mL (≈ 247 µM). The molecule further came in with an MIC against Candida parapsilosis of 128 µg/mL (≈ 494 µM).

Regarding `FC(F)(F)c1nnc2ccncc2n1`, the MIC against Candida albicans [18] came to 16 µg/mL (≈ 80 µM); in the assay with Aspergillus niger [1], 32 µg/mL (≈ 160 µM); against Candida tropicalis [2], 32 µg/mL (≈ 160 µM); against Mucor fragilis it was 8 µg/mL (≈ 40 µM); in the assay on Diutina rugosa, 16 µg/mL (≈ 80 µM); in the assay on Kluyveromyces marxianus [10] it was 8 µg/mL (≈ 40 µM). This molecule also came in with an MIC with Candida albicans [19] of 16 µg/mL (≈ 80 µM).

`c1cc2c(cn1)NC1(CCCCC1)N=N2`: the MIC in the assay on Aspergillus niger [1] worked out at 128 µg/mL (≈ 633 µM); with Candida tropicalis [2], 128 µg/mL (≈ 633 µM); with Trichophyton rubrum [3] it was 32 µg/mL (≈ 158 µM); against Trichophyton benhamiae [13], 32 µg/mL (≈ 158 µM); in the assay with Candida albicans [4], 128 µg/mL (≈ 633 µM); with Kluyveromyces marxianus [6], 128 µg/mL (≈ 633 µM). In the assay on Candida parapsilosis, this molecule gave an MIC of 128 µg/mL (≈ 633 µM).

As for `c1cncc(-c2nnc3ccncc3n2)c1`, the MIC in the assay on Aspergillus niger [20] was 16 µg/mL (≈ 76.5 µM); in the assay with Candida albicans [8] it was 8 µg/mL (≈ 38.2 µM); against Trichophyton benhamiae [9] it was 4 µg/mL (≈ 19.1 µM); with Mucor fragilis, greater than 128 µg/mL; in the assay on Candida tropicalis [21], 4 µg/mL (≈ 19.1 µM); with Diutina rugosa, 16 µg/mL (≈ 76.5 µM). Moreover, the MIC against Trichophyton rubrum [22] was 1 µg/mL (≈ 4.78 µM); against Kluyveromyces marxianus [6] it was 4 µg/mL (≈ 19.1 µM); in the assay on Candida parapsilosis, 16 µg/mL (≈ 76.5 µM); against Candida albicans [19] it was 32 µg/mL (≈ 153 µM).

With `CCCc1nnc2ccncc2n1`, the MIC came to 32 µg/mL (≈ 184 µM) against Aspergillus niger [23]; 8 µg/mL (≈ 45.9 µM) with Trichophyton rubrum [24]; 32 µg/mL (≈ 184 µM) in the assay on Candida albicans [25]; 32 µg/mL (≈ 184 µM) against Candida tropicalis [26]; 32 µg/mL (≈ 184 µM) in the assay on Trichophyton benhamiae [9]; 64 µg/mL (≈ 367 µM) against Mucor fragilis. Besides, the MIC in the assay with Diutina rugosa is 64 µg/mL (≈ 367 µM); against Kluyveromyces marxianus [6] it was 16 µg/mL (≈ 91.8 µM); against Candida parapsilosis, 64 µg/mL (≈ 367 µM); in the assay with Candida albicans [19], 64 µg/mL (≈ 367 µM).

In the case of `N#Cc1ccc(-c2nnc3ccncc3n2)cc1`, the MIC in the assay with Trichophyton benhamiae [27] is 4 µg/mL (≈ 17.2 µM); against Aspergillus niger [1] it was 128 µg/mL (≈ 549 µM); against Candida tropicalis [7], 8 µg/mL (≈ 34.3 µM); in the assay on Mucor fragilis, 128 µg/mL (≈ 549 µM); in the assay with Diutina rugosa, greater than 128 µg/mL; in the assay on Candida albicans [4], 64 µg/mL (≈ 274 µM). The minimum inhibitory concentration (MIC) with Kluyveromyces marxianus [28] was found to be 4 µg/mL (≈ 17.2 µM); in the assay on Trichophyton rubrum [29], 2 µg/mL (≈ 8.58 µM); in the assay on Candida parapsilosis, 64 µg/mL (≈ 274 µM); with Candida albicans [19] it was 128 µg/mL (≈ 549 µM).

Turning to `Cc1nccc2nncnc12`, the minimal inhibitory concentration (MIC) is 16 µg/mL (≈ 109 µM) with Candida albicans [18]; 32 µg/mL (≈ 219 µM) in the assay with Aspergillus niger [1]; 16 µg/mL (≈ 109 µM) against Candida tropicalis [30]; 8 µg/mL (≈ 54.7 µM) against Trichophyton benhamiae [31]; 8 µg/mL (≈ 54.7 µM) in the assay on Kluyveromyces marxianus [6]; 4 µg/mL (≈ 27.4 µM) with Trichophyton rubrum [11]. This molecule had an MIC with Candida parapsilosis of 64 µg/mL (≈ 438 µM).
